Test results reported in ChEMBL document CHEMBL4020823, “Highly Selective, Potent, and Oral mTOR Inhibitor for Treatment of Cancer as Autophagy Inducer” (J Med Chem, 2018).
The source made the active and inactive calls. No cut-off for these calls is given here.

How the values were obtained:
[1] = target: PI3K p110 alpha/p85 alpha (Mus musculus) (UniProt P26450+P42337); assay: Inhibition of full length recombinant mouse PI3K p110alpha/p85alpha at 1 uM relative to control; format: protein-complex assay
How it was run: (§1)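 Eurofins KinaseProfiler panel with compound at a single 1 μM concentration. ATP at the Km of each kinase. Result is % inhibition, mean of two independent experiments.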

Homo sapiens [2] = species: Homo sapiens; assay: Inhibition of full length recombinant human PI3K p110alpha/p65alpha at 1 uM relative to control; how it was run: as §1
SiHa [3] = assay: Induction of autophagy in human SiHa cells assessed as increase in LC3-2 puncta level after 48 hrs by immunofluorescence staining based microscopic analysis; format: functional, cell-based
How it was run: (§2)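 Cells seeded on glass coverslips in complete 1640 or DMEM and incubated with inhibitors at different concentrations for 48 h. Fixed in 4% paraformaldehyde, permeabilized with 0.15% Triton X-100, blocked in 4% BSA/PBS for 1 h at room temperature. Anti-LC3B (1:200) overnight, then FITC-conjugated secondary, DAPI nuclear stain. LC3B-II puncta viewed by fluorescence microscopy.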

[4] = target: PI3K p110 beta/p85 alpha (Homo sapiens) (UniProt P27986+P42338); assay: Inhibition of full length recombinant human PI3K p110beta/p85alpha at 1 uM relative to control; format: protein-complex assay; how it was run: as §1
[5] = Oral bioavailability in Sprague-Dawley rat at 20 mg/kg administered as single dose by HPLC analysis; format: ADME, organism-based; details: in vivo
How it was run: (§3)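 Rats fasted overnight, then given a single 20 mg/kg dose either iv or po. Blood collected and centrifuged immediately to obtain plasma. Plasma drug levels measured by HPLC, and pharmacokinetic parameters derived from both routes.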

T47D [6] = assay: Antitumor activity against human T47D cells xenografted in BALB/c nude mouse assessed as decrease in tumor growth at 60 mg/kg, po administered via gavage after 3 weeks relative to control; format: functional; details: 504 h, read-out: TGI
Mus musculus [7] = assay: Down regulation of S6 phosphorylation at Ser240/244 residues in human T47D cells xenografted in BALB/c nude mouse administered via oral gavage after 3 weeks by hematoxylin and eosine staining based light microscopic assay; format: functional, cell-based
How it was run: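 Tumours from the oral 3-week T-47D xenograft study were formalin-fixed, paraffin-embedded and cut into 5 μm sections. Sections were deparaffinized, rehydrated and incubated overnight at 4 °C with phospho-specific primary antibody at 1:100. Biotin secondary was applied for 1 h at room temperature, then ABC-peroxidase/DAB with hematoxylin counterstain. Sections were viewed by light microscopy.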

[8] = MRT (0 to infinity) in Sprague-Dawley rat at 20 mg/kg, po administered as single dose by HPLC analysis; format: ADME, organism-based; details: in vivo; how it was run: as §3
Homo sapiens [9] = species: Homo sapiens; assay: Inhibition of mTORC1 in human MCF7 cells assessed as reduction in 4E-BP1 phosphorylation at Thr37/46 residues at 0.25 to 0.5 uM by Western blot analysis; format: cell-based
How it was run: (§4)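 Cells treated with the indicated concentrations, then whole-cell lysates immunoblotted. mTORC1 activity read as S6 and 4E-BP1 phosphorylation; mTORC2 activity read as AKT Ser473 phosphorylation. Blocking in 5% skim milk, primary antibodies at 4 °C overnight, peroxidase-conjugated secondary, ECL detection.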

T47D [10] = assay: Cell cycle arrest in human T47D cells assessed as decrease in S-phase at 0.25 to 0.5 uM after 24 hrs by propidium iodide-staining based flow cytometric analysis; format: functional
How it was run: (§5)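 Cells were seeded at 5 × 10^5 cells/mL. At 24 h after plating they were treated with increasing concentrations for 24 h, washed in PBS, and fixed in ice-cold 70% ethanol for at least 24 h. They were stained with propidium iodide plus RNase A for 30 min at 37 °C and analysed by flow cytometry for phase distribution.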

HeLa [11] = assay: Inhibition of mTORC1 in human HeLa cells assessed as reduction in S6 phosphorylation at Ser 240/244 residues at 0.5 to 1 uM by Western blot analysis; format: cell-based; how it was run: as §4
T47D [12] = assay: Antitumor activity against human T47D cells xenografted in BALB/c nude mouse assessed as decrease in tumor growth at 30 mg/kg, po administered via gavage after 3 weeks relative to control; format: functional; details: 504 h, read-out: TGI
Homo sapiens [13] = species: Homo sapiens; assay: Inhibition of mTORC2 in human MDA-MB-231 cells assessed as reduction in AKT phosphorylation at Ser473 residues at 0.25 to 0.5 uM by Western blot analysis; format: cell-based
How it was run: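 Cells exposed to a range of compound concentrations; whole-cell lysates immunoblotted for phospho-AKT (Ser473) as the mTORC2 readout, alongside S6 and 4E-BP1 phosphorylation for mTORC1. Membranes blocked in 5% skim milk, primary antibodies overnight at 4 °C, peroxidase-conjugated anti-mouse or anti-rabbit IgG secondary, ECL detection. Rapamycin as comparator.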

[14] = target: PI3-kinase p110-alpha/p85-alpha (Homo sapiens) (UniProt P27986+P42336); assay: Inhibition of full length recombinant human PI3K p110alpha/p85alpha at 1 uM relative to control; format: protein-complex assay; how it was run: as §1
[15] = Tmax in Sprague-Dawley rat at 20 mg/kg, po administered as single dose by HPLC analysis; format: ADME, organism-based; details: in vivo; how it was run: as §3
[16] = target: DNA-dependent protein kinase catalytic subunit (Homo sapiens, UniProt P78527); assay: Inhibition of full length recombinant human DNA-PK
SiHa [17] = assay: Growth inhibition of human SiHa cells after 72 hrs by CCK8 assay; format: functional, cell-based
How it was run: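 Cells were seeded at 2000–3000 per well and grown 24 h in serum-containing medium. They were then exposed to serially diluted compound for 72 h at 37 °C, 5% CO2. CCK8 reagent was added for 1–4 h and absorbance read at 450 nm. Inhibition = (AC − AS)/(AC − Ab) × 100%. IC50 is the average of at least three independent determinations.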

[18] = target: Phosphatidylinositol 4-phosphate 3-kinase C2 domain-containing subunit alpha (Homo sapiens) (UniProt O00443); assay: Inhibition of human PI3KC2alpha at 1 uM relative to control; how it was run: as §1
T47D [19] = assay: Induction of autophagy in human T47D cells assessed as increase in LC3-2 puncta level at 0.25 to 0.5 uM after 48 hrs by immunofluorescence staining based microscopic analysis; format: functional, cell-based; how it was run: as §2
SiHa [20] = assay: Cell cycle arrest in human SiHa cells assessed as accumulation at G0/G1 phase at 0.25 to 0.5 uM after 24 hrs by propidium iodide-staining based flow cytometric analysis; format: functional; how it was run: as §5
Mus musculus [21] = assay: Toxicity in BALB/c nude mouse xenografted with human T47D cells assessed as decrease in body weight at 15 to 60 mg/kg, po administered via gavage for 3 weeks measured during compound dosing; format: organism-based; details: in vivo, 504 h
How it was run: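 BALB/c nude mice, 6−8 weeks old, injected subcutaneously with 100 μL T-47D cells at 2 × 10^7 per mL in serum-free medium. At 100−120 mm3, randomized to 5 groups of 5: 15, 30 or 60 mg/kg/d, rapamycin 60 mg/kg/d, or vehicle. Dosed daily by intragastric route in DMSO for 3 weeks. Side effects checked daily; body weight every other day.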

Homo sapiens [22] = species: Homo sapiens; assay: Inhibition of mTORC1 in human T47D cells assessed as reduction in 4E-BP1 phosphorylation at Ser65 residues at 0.25 to 0.5 uM by Western blot analysis; format: cell-based; how it was run: as §4
HeLa [23] = assay: Cell cycle arrest in human HeLa cells assessed as decrease in S-phase at 0.5 to 1 uM after 24 hrs by propidium iodide-staining based flow cytometric analysis; format: functional; how it was run: as §5

Chain of DNA-dependent protein kinase catalytic subunit (P78527 whole entry): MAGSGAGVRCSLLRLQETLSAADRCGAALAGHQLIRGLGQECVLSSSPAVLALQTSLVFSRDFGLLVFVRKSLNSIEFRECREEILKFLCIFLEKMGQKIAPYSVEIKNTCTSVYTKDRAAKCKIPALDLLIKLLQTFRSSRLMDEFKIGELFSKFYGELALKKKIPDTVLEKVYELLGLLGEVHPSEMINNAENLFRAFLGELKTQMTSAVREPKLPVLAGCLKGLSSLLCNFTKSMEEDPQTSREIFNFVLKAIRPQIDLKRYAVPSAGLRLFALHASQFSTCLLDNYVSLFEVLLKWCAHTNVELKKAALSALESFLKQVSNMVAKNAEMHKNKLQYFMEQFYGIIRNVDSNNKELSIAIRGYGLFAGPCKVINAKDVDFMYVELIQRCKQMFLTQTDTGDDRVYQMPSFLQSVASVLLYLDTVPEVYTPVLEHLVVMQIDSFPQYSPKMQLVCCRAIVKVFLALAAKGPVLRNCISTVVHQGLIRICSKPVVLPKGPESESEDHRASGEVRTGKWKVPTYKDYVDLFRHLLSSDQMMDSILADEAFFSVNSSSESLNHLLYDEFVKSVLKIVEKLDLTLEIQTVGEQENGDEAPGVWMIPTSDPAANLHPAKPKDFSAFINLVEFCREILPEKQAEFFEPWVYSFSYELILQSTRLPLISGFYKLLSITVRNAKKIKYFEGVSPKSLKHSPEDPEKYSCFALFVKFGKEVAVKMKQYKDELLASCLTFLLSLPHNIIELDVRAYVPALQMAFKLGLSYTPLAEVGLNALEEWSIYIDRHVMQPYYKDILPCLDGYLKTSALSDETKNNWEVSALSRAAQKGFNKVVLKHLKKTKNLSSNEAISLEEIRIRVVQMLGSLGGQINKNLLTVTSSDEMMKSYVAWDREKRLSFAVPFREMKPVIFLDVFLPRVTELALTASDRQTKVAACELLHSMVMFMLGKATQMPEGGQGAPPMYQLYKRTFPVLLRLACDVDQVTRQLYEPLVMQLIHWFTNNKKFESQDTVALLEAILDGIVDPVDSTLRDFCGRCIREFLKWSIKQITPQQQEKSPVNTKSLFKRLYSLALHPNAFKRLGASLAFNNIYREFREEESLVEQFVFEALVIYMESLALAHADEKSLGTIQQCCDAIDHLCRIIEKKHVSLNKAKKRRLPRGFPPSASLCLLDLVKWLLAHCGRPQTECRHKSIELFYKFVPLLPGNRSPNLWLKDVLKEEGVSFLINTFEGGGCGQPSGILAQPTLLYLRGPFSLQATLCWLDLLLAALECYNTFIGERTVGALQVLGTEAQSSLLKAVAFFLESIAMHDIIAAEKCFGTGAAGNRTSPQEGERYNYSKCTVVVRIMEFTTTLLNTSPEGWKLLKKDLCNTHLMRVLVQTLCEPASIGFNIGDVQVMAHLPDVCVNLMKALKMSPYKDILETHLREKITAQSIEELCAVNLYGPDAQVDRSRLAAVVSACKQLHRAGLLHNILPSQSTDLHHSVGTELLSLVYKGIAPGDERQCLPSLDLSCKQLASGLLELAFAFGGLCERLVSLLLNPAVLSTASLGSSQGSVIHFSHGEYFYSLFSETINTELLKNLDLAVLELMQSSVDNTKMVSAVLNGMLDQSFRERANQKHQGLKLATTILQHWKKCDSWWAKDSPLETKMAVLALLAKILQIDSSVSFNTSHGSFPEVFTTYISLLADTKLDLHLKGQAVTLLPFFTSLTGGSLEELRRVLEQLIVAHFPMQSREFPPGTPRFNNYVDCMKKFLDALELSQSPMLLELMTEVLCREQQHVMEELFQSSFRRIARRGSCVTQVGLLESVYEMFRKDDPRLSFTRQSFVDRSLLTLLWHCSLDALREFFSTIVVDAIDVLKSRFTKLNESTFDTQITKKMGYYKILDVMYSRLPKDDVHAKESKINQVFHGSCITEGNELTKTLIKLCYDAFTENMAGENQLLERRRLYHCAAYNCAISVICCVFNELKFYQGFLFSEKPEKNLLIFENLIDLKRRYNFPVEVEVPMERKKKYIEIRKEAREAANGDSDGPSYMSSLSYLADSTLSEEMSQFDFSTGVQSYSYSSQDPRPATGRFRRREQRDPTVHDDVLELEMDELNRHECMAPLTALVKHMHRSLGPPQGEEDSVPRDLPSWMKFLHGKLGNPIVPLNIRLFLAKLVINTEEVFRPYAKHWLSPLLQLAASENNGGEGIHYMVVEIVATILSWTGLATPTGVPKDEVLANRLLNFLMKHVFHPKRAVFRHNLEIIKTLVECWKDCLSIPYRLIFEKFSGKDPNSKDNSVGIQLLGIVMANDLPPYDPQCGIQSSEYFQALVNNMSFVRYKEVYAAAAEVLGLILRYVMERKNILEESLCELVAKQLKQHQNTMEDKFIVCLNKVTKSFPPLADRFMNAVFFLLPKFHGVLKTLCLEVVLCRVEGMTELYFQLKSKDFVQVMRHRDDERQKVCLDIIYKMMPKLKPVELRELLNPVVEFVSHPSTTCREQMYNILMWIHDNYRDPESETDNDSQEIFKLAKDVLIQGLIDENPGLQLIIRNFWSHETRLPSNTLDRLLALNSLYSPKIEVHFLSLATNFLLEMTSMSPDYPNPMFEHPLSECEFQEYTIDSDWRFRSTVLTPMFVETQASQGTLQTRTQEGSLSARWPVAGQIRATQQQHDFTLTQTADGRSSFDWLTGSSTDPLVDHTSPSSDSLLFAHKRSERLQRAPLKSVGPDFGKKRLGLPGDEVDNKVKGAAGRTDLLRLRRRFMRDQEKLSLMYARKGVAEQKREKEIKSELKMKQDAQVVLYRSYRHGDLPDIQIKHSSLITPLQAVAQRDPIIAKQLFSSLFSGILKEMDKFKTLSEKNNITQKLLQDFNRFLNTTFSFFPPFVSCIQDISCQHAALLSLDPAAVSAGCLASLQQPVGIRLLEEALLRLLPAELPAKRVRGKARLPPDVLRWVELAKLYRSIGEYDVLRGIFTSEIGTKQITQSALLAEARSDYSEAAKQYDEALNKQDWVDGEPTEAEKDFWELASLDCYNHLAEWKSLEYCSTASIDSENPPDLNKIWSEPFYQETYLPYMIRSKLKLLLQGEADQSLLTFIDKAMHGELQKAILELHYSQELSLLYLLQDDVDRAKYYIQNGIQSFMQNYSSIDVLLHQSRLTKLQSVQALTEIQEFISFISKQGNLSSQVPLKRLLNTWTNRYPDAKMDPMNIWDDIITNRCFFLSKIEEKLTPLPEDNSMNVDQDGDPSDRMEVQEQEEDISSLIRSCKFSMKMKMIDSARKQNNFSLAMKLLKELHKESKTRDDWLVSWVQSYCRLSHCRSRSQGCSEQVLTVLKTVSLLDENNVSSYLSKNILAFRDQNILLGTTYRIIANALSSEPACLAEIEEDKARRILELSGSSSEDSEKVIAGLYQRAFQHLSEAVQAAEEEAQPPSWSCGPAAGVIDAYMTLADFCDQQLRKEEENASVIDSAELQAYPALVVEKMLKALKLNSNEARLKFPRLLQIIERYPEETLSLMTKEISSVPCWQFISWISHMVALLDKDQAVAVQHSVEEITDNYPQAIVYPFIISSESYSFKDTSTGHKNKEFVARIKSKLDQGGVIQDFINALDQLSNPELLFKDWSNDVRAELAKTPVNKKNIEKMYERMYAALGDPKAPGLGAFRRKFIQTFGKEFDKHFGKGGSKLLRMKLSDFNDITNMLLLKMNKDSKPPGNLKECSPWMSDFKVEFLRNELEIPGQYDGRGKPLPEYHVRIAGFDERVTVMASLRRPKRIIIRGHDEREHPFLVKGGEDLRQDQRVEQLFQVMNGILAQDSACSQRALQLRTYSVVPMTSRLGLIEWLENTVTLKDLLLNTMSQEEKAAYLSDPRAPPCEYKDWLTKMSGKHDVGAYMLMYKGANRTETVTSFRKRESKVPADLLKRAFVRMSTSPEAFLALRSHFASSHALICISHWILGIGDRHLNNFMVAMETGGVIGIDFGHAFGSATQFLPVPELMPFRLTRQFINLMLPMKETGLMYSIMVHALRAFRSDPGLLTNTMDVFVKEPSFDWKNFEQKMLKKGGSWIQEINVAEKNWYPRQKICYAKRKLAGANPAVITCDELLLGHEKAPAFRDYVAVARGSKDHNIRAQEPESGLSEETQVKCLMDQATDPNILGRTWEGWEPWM

- inhibition [1]: 17%
- inhibition (Homo sapiens [2]): 5%
- inhibition [4]: 7%
- bioavailability [5]: 43.5%
- MRT inf [8]: 16.3 h
- inhibition [14]: 10%
- Tmax [15]: 3 h
- IC50 [16]: 0.026 µM
- inhibition [18]: 4%
Compound: N#CCN1CCC(n2c(=O)cnc3cnc4ccc(-c5ccc(N)nc5)cc4c32)CC1
- Activity (SiHa [3]): Dose-dependent effect
- inhibition in vivo at 60 mg/kg (T47D [6]): 83.7%
- Activity (Mus musculus [7]): Dose-dependent effect
- inhibition (Homo sapiens [9]): Active
- Activity (T47D [10]): Active
- inhibition (HeLa [11]): Active
- inhibition in vivo at 30 mg/kg (T47D [12]): 75.6%
- inhibition (Homo sapiens [13]): Active
- IC50 (SiHa [17]): 0.11 µM
- Activity (T47D [19]): Active
- Activity (SiHa [20]): Active
- Activity (Mus musculus [21]): Non-Toxic
- inhibition (Homo sapiens [22]): Active
- Activity (HeLa [23]): Active
